Results from PMC12316956 (Scientific Reports, 2025).
Where two headings read alike, the source gives them in different places. Values belong to the molecule of their own block, whether it stands above or below them.

Tests used:
[1] = assay type: in vivo, Sprague Dawley rats; settings: for accumulation factor: rats
Method in brief: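 Male SD rats (n = 5/group) were 7 wk old for the single dose, 6 wk for 2 wks, and 4 wk for 4 or 8 wks. They received KRG in PBS, 2 g/kg/day PO. Tail-vein blood was drawn 0–96 h after the last dose and spun 13,700 x g for 15 min; plasma was stored at −80 °C. Rb1, Rd and compound K were measured by LC-MS/MS with berberine as internal standard. Non-compartmental analysis was used; Tmax is reported as median (range).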

[2] = Pharmacokinetic study 2: oral compound K, single or 4 wks, in rats; assay type: in vivo, Sprague Dawley rats; settings: AUC 4 wks / AUC single
Method in brief: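 Male SD rats (n = 5/group; 7 wk old for single dosing, 4 wk for 4 wks) got test compound in PBS by oral gavage at 5 or 10 mg/kg/day, single dose or 4 wks. Tail-vein plasma was sampled 0–24 h and assayed by LC-MS/MS. One-compartment model; AUC by trapezoids; Tmax as median (range). Accumulation factor = AUC(0−t) repeated / AUC(0−t) single at the same dose.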

[3] = 80% T>IC50, 5 mg/kg, single oral, rats
[4] = system: prostaglandin E2 (PGE2); settings: read-out: IC50 for PGE2; in vitro; ref Park et al.[47]; cited from earlier work
[5] = system: nitric oxide (NO); settings: read-out: IC50 for NO; in vitro; ref Park et al.[47]; cited from earlier work
[6] = system: A549; settings: A549 lung cancer cell line; cited from earlier work
[7] = system: PC-9 cells; settings: PC-9 lung cancer cell line; cited from earlier work
[8] = rats, same dose level; cited from earlier work
[9] = humans; cited from earlier work
[10] = male, Sprague-Dawley, rat, plasma, po, 2 g/kg
[11] = KRG 2 g/kg oral, 2 wks vs single (AUC ratio)

SMILES: CC(C)=CCC[C@](C)(O[C@@H]1O[C@H](CO)[C@@H](O)[C@H](O)[C@H]1O)[C@H]1CC[C@]2(C)[C@@H]1[C@H](O)C[C@@H]1[C@@]3(C)CC[C@H](O)C(C)(C)[C@@H]3CC[C@]12C [Compound K, compound K]
Cmax ([1]; rat plasma, KRG 2 g/kg oral, 4 wks): 2.9 ng/mL | Cmax ([1]; rat plasma, KRG 2 g/kg oral, 8 wks): 2.3 ng/mL | accumulation factor ([2]; compound K oral 5 mg/kg): 4 | accumulation factor ([2]; compound K oral 10 mg/kg): 7 | Calculated dosing interval ([3]; NO (IC50 12 µM)): ~7 h | Calculated dosing interval ([3]; PGE2 (IC50 4 µM)): ~18 h | IC50 [4]: 4 µM | IC50 [5]: 12 µM | in vitro IC50, antitumor activity [6]: 16.11 µg/mL | in vitro IC50, antitumor activity [7]: 14.46 µg/mL | oral bioavailability [8]: 4% | time of appearance in plasma after consuming ginseng lacking compound K [9]: 8 h

Cmax [1, 10]: 23.9 ng/mL | Cmax at 8 wks [1, 10]: 68.3 ng/mL | accumulation factor [1, 11]: approximately 3
SMILES: CC(C)=CCC[C@](C)(O[C@@H]1O[C@H](CO[C@@H]2O[C@H](CO)[C@@H](O)[C@H](O)[C@H]2O)[C@@H](O)[C@H](O)[C@H]1O)[C@H]1CC[C@]2(C)[C@@H]1[C@H](O)C[C@@H]1[C@@]3(C)CC[C@H](O[C@@H]4O[C@H](CO)[C@@H](O)[C@H](O)[C@H]4O[C@@H]4O[C@H](CO)[C@@H](O)[C@H](O)[C@H]4O)C(C)(C)[C@@H]3CC[C@]12C [Rb1, ginsenoside Rb1]
time within which excreted in the urine [9]: ≤ 3 h

SMILES: CC(C)=CCC[C@](C)(O[C@@H]1O[C@H](CO[C@@H]2O[C@@H](CO)[C@H](O)[C@H]2O)[C@@H](O)[C@H](O)[C@H]1O)[C@H]1CC[C@]2(C)[C@@H]1[C@H](O)C[C@@H]1[C@@]3(C)CC[C@H](O[C@@H]4O[C@H](CO)[C@@H](O)[C@H](O)[C@H]4O[C@@H]4O[C@H](CO)[C@@H](O)[C@H](O)[C@H]4O)C(C)(C)[C@@H]3CC[C@]12C [Rc, ginsenoside Rc]
time within which excreted in the urine [9]: ≤ 3 h

Cmax [1, 10]: 8.5 ng/mL | accumulation factor [1, 11]: 2.2 | accumulation factor ([1]; KRG 2 g/kg oral, 8 wks vs single (AUC ratio)): 5
SMILES: CC(C)=CCC[C@](C)(O[C@@H]1O[C@H](CO)[C@@H](O)[C@H](O)[C@H]1O)[C@H]1CC[C@]2(C)[C@@H]1[C@H](O)C[C@@H]1[C@@]3(C)CC[C@H](O[C@@H]4O[C@H](CO)[C@@H](O)[C@H](O)[C@H]4O[C@@H]4O[C@H](CO)[C@@H](O)[C@H](O)[C@H]4O)C(C)(C)[C@@H]3CC[C@]12C [Rd, ginsenoside Rd]
time within which excreted in the urine [9]: ≤ 3 h

SMILES: CC(C)=CCC[C@](C)(O[C@@H]1O[C@H](CO)[C@@H](O)[C@H](O)[C@H]1O)[C@H]1CC[C@]2(C)[C@@H]1[C@H](O)C[C@@H]1[C@@]3(C)CC[C@H](O)C(C)(C)[C@@H]3[C@@H](O[C@@H]3O[C@H](CO)[C@@H](O)[C@H](O)[C@H]3O)C[C@]12C [Rg1, ginsenoside Rg1]
time within which excreted in the urine [9]: ≤ 3 h
